Laboratory results as given in ChEMBL document CHEMBL1148441, “Simple, short peptide derivatives of a sulfonylindolecarboxamide (L-737,126) active in vitro against HIV-1 wild type and variants carrying non-nucleoside reverse transcriptase inhibitor resistance mutations” (J Med Chem, 2004).

Columns and labels:
[1] = tested on: Human immunodeficiency virus 1; experiment: Inhibition of HIV-1 (IIIB) induced cytopathicity in MT-4 cells.; type: functional, organism-based; settings: Human immunodeficiency virus 1, MT4
In short: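 HIV-1 IIIB (from persistently infected H9/IIIB supernatant) added to MT-4 cells (1×10^4/well) with graded compound concentrations, dose set to give full cytopathicity by day 4, 37 °C. Cell viability read by MTT; EC50 = concentration giving 50% protection. Mean of three experiments.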

[2] = tested on: Human immunodeficiency virus 1; experiment: Inhibition of Efavirenz resistant HIV-1 (Y181C) induced cytopathicity in MT-4 cells.; type: functional, organism-based; settings: Human immunodeficiency virus 1, MT4
In short: (§1)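 MT-4 cells (1×10^4/well) with test compound dilutions (from 200 mM DMSO stock) infected with mutant HIV-1 at a CCID50 dose causing complete cytopathicity by day 4, 37 °C; viability by MTT. Y181C from clinical isolate passaged under nevirapine; K103N–Y181C from IIIB passaged under BI-RG 587. EC50 = 50% protection; mean of three experiments.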

[3] = In vitro concentration required to reduce the amount of p24 by 90% in WTIIIB infected C8166 cells; type: functional; settings: Homo sapiens
In short: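 C8166 cells (1×10^4 per well) in RPMI 1640 with 10% FCS, exposed to serial compound dilutions (DMSO stock 200 mM, diluted in medium), then infected with HIV-1 IIIB from H9/IIIB supernatants, inoculum sized for complete cytopathicity at day 4; incubation at 37 °C; p24 measured by immunoenzymatic kit; EC90 = concentration cutting p24 by 90%; means of three experiments.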

MT4 = experiment: In vitro cytotoxicity against mock infected MT-4 cells.; type: functional; settings: Homo sapiens
In short: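 Mock-infected MT-4 cells (1×10^4 per well) in RPMI 1640 with 10% FCS, 37 °C, 5% CO2, exposed to serial compound dilutions (DMSO stock 200 mM, diluted in medium), run in parallel with antiviral wells; viability read by MTT; CC50 = concentration reducing viability by 50%; means of three separate experiments, triplicate samples.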

[4] = tested on: Human immunodeficiency virus 1; experiment: In vitro reduction of p24 by 90% in Efavirenz resistant HIV-1 (K103R, V179D, P225H) infected C8166 cells.; type: functional; settings: Human immunodeficiency virus 1, C8166
In short: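 C8166 cells (1×10^4/well) with compound dilutions infected with K103R–V179D–P225H HIV-1 (IIIB passaged in C8166 under efavirenz up to 2 μM), 37 °C; p24 antigen measured by immunoenzymatic kit alongside WT IIIB. EC90 = concentration cutting p24 by 90%; mean of three experiments.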

[5] = Selectivity index (Ratio of CC50/EC50).; type: functional
In short: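 Ratio of CC50 (MTT viability of mock-infected MT-4 cells) to EC50 (MTT protection of MT-4 cells from cytopathicity of HIV-1 IIIB, inoculum giving complete cytopathicity at day 4, 37 °C); both run in parallel on the same compound dilution series.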

[6] = tested on: Human immunodeficiency virus 1; experiment: Inhibition of Efavirenz resistant HIV-1 (K103N-Y181C) induced cytopathicity in MT-4 cells.; type: functional, organism-based; settings: Human immunodeficiency virus 1, MT4; in short: as §1

Row | Structure (SMILES) | EC50 [1] [nM] | EC50 [2] [nM] | EC90 [3] [nM] | CC50 (MT4) [nM] | EC90 [4] [nM] | Ratio [5] | EC50 [6] [nM]
1 | Cc1ccnc2c1NC(=O)c1cccnc1N2C1CC1 [NEVIRAPINE] | 400 | > 30000 | 120 | > 100000 | > 30000 | > 270 | > 30000
2 | NC(=O)CNC(=O)c1[nH]c2ccc(Cl)cc2c1S(=O)(=O)c1ccccc1 | 13 | 180 |  | 65000 | 2700 | 5000 | > 20000
3 | CC(NC(=O)c1[nH]c2ccc(Cl)cc2c1S(=O)(=O)c1ccccc1)C(N)=O (stereo not drawn) | 10 | 360 |  | 64000 | 3000 | 6400 | 16000
4 | Cc1cc(C)cc(S(=O)(=O)c2c(C(=O)NCC(=O)NN)[nH]c3ccc(Cl)cc23)c1 | 10 | 50 | 30 | > 100000 | 1000 | > 10000 | 2000
5 | NNC(=O)c1[nH]c2ccc(Cl)cc2c1S(=O)(=O)c1ccccc1 |  | 400 | 20 | > 100000 | 3000 | > 10000 | ≥ 100000
6 | Cc1cc(C)cc(S(=O)(=O)c2c(C(=O)NCC(N)=O)[nH]c3ccc(Cl)cc23)c1 | 6 | 30 | 10 | 30000 | 100 | 5000 | 800
7 | Cc1cc(C)cc(S(=O)(=O)c2c(C(=O)NC(C)C(N)=O)[nH]c3ccc(Cl)cc23)c1 (stereo not drawn) | 3 | 10 | 4 | 4000 | 40 | 1330 | 700
8 | NC(=O)c1[nH]c2ccc(Cl)cc2c1S(=O)(=O)c1ccccc1 [L-737126] |  | 20 | 7 | 45000 | 900 | 45000 | 8000
9 | Cc1cc(C)cc(S(=O)(=O)c2c(C(=O)NC(C)C(=O)NN)[nH]c3ccc(Cl)cc23)c1 (stereo not drawn) | 30 | 140 | 70 | 20000 | 700 | 666 | 4700
10 | Cc1cc(C)cc(S(=O)(=O)c2c(C(N)=O)[nH]c3ccc(Cl)cc23)c1 |  | 30 | 6 | 15000 | 80 | 3750 | 600
11 | O=C1Nc2ccc(Cl)cc2[C@@](C#CC2CC2)(C(F)(F)F)O1 [EFAVIRENZ] |  |  | 8 | 35000 | 1800 |  | 
